Measured values published in ChEMBL document CHEMBL5303300, “EUbOPEN Chemogenomics Library - Multiplex” (2023).
“And” between values parts separate entries of the source, which are not always exact repeats. Equal entries are not always repeated.

Experiments:
Fibroblast = assay: Multiplex assay against human fibroblast; type: toxicity, cell-based; conditions: number of replicates 2
Outline: (§1)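 Imaging took place on a CQ1 microscope at 37°C and 5% CO2 once compound had been added to live cells stained at seeding with Hoechst33342, BioTracker Green Microtubule Cytoskeleton Dye, MitoTracker Red and Annexin V Alexa Fluor 680. CellPathfinder machine-learning gating classed cells as Hoechst high-intensity objects or normal cells, classed normal cells as having healthy, pyknosed or fragmented nuclei, and classed pyknosed cells as mitotic or apoptotic. Tubulin, mitochondrial-mass and membrane-permeability phenotypes are per cents of the healthy-nucleus cells.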

HEK-293T = assay: Multiplex assay against HEK293T; type: toxicity, cell-based; conditions: human, number of replicates 2; outline: as §1
[1] = 12 h, 1 µM, compound concentration 1 uM
[2] = 12 h, 10 µM, compound concentration 10 uM
[3] = 24 h, 1 µM, compound concentration 1 uM
[4] = 24 h, 10 µM, compound concentration 10 uM
[5] = 48 h, 1 µM, compound concentration 1 uM
[6] = 48 h, 10 µM, compound concentration 10 uM

COc1cccc(Cn2cc(C(=O)Nc3ccc(C)c(S(=O)(=O)N4CCOCC4)c3)c(-c3ccc(C)cc3)n2)c1
Population Apoptotic (%) (Fibroblast; [1]): 48% and 37% | Population Fragmented Nuclei (%) (Fibroblast; [1]): 7% and 6% | Population Healthy Nuclei (%) (Fibroblast; [1]): 65% and 67% | Population Hoechst High Intensity Objects (%) (Fibroblast; [1]): 0% and 1% | Population Membrane Permeable-Phenotype (%) (Fibroblast; [1]): 13% and 10% | Population Mitochondria Different-Phenotype (%) (Fibroblast; [1]): 2% and 3% | Population Mitotic Cells (%) (Fibroblast; [1]): 51% and 62% | Population Normal (%) (Fibroblast; [1]): 100% and 98% | Population Pyknosed Nuclei (%) (Fibroblast; [1]): 26% and 27% | Population Tubulin-Different-Phenotype (%) (Fibroblast; [1]): 44% and 39% | Total Cell Count (Fibroblast; [1]): 152 and 203 | Population Apoptotic (%) (Fibroblast; [2]): 39% and 45% | Population Fragmented Nuclei (%) (Fibroblast; [2]): 6% and 7% | Population Healthy Nuclei (%) (Fibroblast; [2]): 63% and 53% | Population Hoechst High Intensity Objects (%) (Fibroblast; [2]): 0% and 1% | Population Membrane Permeable-Phenotype (%) (Fibroblast; [2]): 21% and 28% | Population Mitochondria Different-Phenotype (%) (Fibroblast; [2]): 2% and 1% | Population Mitotic Cells (%) (Fibroblast; [2]): 60% and 54% | Population Normal (%) (Fibroblast; [2]): 100% and 98% | Population Pyknosed Nuclei (%) (Fibroblast; [2]): 29% and 38% | Population Tubulin-Different-Phenotype (%) (Fibroblast; [2]): 93% and 85% | Total Cell Count (Fibroblast; [2]): 191 and 229 | Population Apoptotic (%) (Fibroblast; [3]): 57% and 42% | Population Fragmented Nuclei (%) (Fibroblast; [3]): 9% and 10% | Population Healthy Nuclei (%) (Fibroblast; [3]): 64% and 59% | Population Hoechst High Intensity Objects (%) (Fibroblast; [3]): 0% | Population Membrane Permeable-Phenotype (%) (Fibroblast; [3]): 13% and 9% | Population Mitochondria Different-Phenotype (%) (Fibroblast; [3]): 1% and 3% | Population Mitotic Cells (%) (Fibroblast; [3]): 42% and 57% | Population Normal (%) (Fibroblast; [3]): 100% | Population Pyknosed Nuclei (%) (Fibroblast; [3]): 25% and 30% | Population Tubulin-Different-Phenotype (%) (Fibroblast; [3]): 44% and 38% | Total Cell Count (Fibroblast; [3]): 162 and 205 | Population Apoptotic (%) (Fibroblast; [4]): 66% and 67% | Population Fragmented Nuclei (%) (Fibroblast; [4]): 9% | Population Healthy Nuclei (%) (Fibroblast; [4]): 70% and 57% | Population Hoechst High Intensity Objects (%) (Fibroblast; [4]): 0% and 1% | Population Membrane Permeable-Phenotype (%) (Fibroblast; [4]): 14% and 20% | Population Mitochondria Different-Phenotype (%) (Fibroblast; [4]): 2% and 7% | Population Mitotic Cells (%) (Fibroblast; [4]): 33% and 32% | Population Normal (%) (Fibroblast; [4]): 100% and 98% | Population Pyknosed Nuclei (%) (Fibroblast; [4]): 19% and 32% | Population Tubulin-Different-Phenotype (%) (Fibroblast; [4]): 90% and 84% | Total Cell Count (Fibroblast; [4]): 199 and 219 | Population Apoptotic (%) (Fibroblast; [5]): 73% and 64% | Population Fragmented Nuclei (%) (Fibroblast; [5]): 13% and 11% | Population Healthy Nuclei (%) (Fibroblast; [5]): 65% and 67% | Population Hoechst High Intensity Objects (%) (Fibroblast; [5]): 0% | Population Membrane Permeable-Phenotype (%) (Fibroblast; [5]): 6% and 9% | Population Mitochondria Different-Phenotype (%) (Fibroblast; [5]): 1% and 2% | Population Mitotic Cells (%) (Fibroblast; [5]): 26% and 35% | Population Normal (%) (Fibroblast; [5]): 100% and 99% | Population Pyknosed Nuclei (%) (Fibroblast; [5]): 21% and 20% | Population Tubulin-Different-Phenotype (%) (Fibroblast; [5]): 34% | Total Cell Count (Fibroblast; [5]): 178 and 191 | Population Apoptotic (%) (Fibroblast; [6]): 75% | Population Fragmented Nuclei (%) (Fibroblast; [6]): 15% and 17% | Population Healthy Nuclei (%) (Fibroblast; [6]): 69% and 58% | Population Hoechst High Intensity Objects (%) (Fibroblast; [6]): 0% and 1% | Population Membrane Permeable-Phenotype (%) (Fibroblast; [6]): 25% and 23% | Population Mitochondria Different-Phenotype (%) (Fibroblast; [6]): 1% and 5% | Population Mitotic Cells (%) (Fibroblast; [6]): 25% | Population Normal (%) (Fibroblast; [6]): 100% and 98% | Population Pyknosed Nuclei (%) (Fibroblast; [6]): 15% and 23% | Population Tubulin-Different-Phenotype (%) (Fibroblast; [6]): 89% and 83% | Total Cell Count (Fibroblast; [6]): 210 and 238 | Population Apoptotic (%) (HEK-293T; [1]): 39% and 54% | Population Fragmented Nuclei (%) (HEK-293T; [1]): 2% | Population Healthy Nuclei (%) (HEK-293T; [1]): 81% and 84% | Population Hoechst High Intensity Objects (%) (HEK-293T; [1]): 5% and 4% | Population Membrane Permeable-Phenotype (%) (HEK-293T; [1]): 6% and 4% | Population Mitochondria Different-Phenotype (%) (HEK-293T; [1]): 25% and 22% | Population Mitotic Cells (%) (HEK-293T; [1]): 60% and 45% | Population Normal (%) (HEK-293T; [1]): 94% and 95% | Population Pyknosed Nuclei (%) (HEK-293T; [1]): 15% and 12% | Population Tubulin-Different-Phenotype (%) (HEK-293T; [1]): 76% | Total Cell Count (HEK-293T; [1]): 633 and 601 | Population Apoptotic (%) (HEK-293T; [2]): 35% and 56% | Population Fragmented Nuclei (%) (HEK-293T; [2]): 1% and 3% | Population Healthy Nuclei (%) (HEK-293T; [2]): 83% | Population Hoechst High Intensity Objects (%) (HEK-293T; [2]): 6% and 7% | Population Membrane Permeable-Phenotype (%) (HEK-293T; [2]): 21% and 19% | Population Mitochondria Different-Phenotype (%) (HEK-293T; [2]): 24% and 26% | Population Mitotic Cells (%) (HEK-293T; [2]): 64% and 43% | Population Normal (%) (HEK-293T; [2]): 93% and 92% | Population Pyknosed Nuclei (%) (HEK-293T; [2]): 14% and 13% | Population Tubulin-Different-Phenotype (%) (HEK-293T; [2]): 84% and 87% | Total Cell Count (HEK-293T; [2]): 611 and 568 | Population Apoptotic (%) (HEK-293T; [3]): 46% and 42% | Population Fragmented Nuclei (%) (HEK-293T; [3]): 5% and 4% | Population Healthy Nuclei (%) (HEK-293T; [3]): 84% and 87% | Population Hoechst High Intensity Objects (%) (HEK-293T; [3]): 9% and 6% | Population Membrane Permeable-Phenotype (%) (HEK-293T; [3]): 5% and 6%
